From ChEMBL document CHEMBL2440036, “3-[2-(Aminomethyl)-5-[(pyridin-4-yl)carbamoyl]phenyl] benzoates as soft ROCK inhibitors” (Bioorg Med Chem Lett, 2013)
Active and inactive are the calls of the source. The rule behind the calls is not given here.

Experiments:
[1] = Half life in human plasma by LC-MS/MS analysis; format: ADME, cell-free
[2] = Stability of the compound in PBS buffer at pH 7.4; format: physicochemical
[3] = target: Rho-associated protein kinase 2 (Homo sapiens, UniProt O75116); test: Inhibition of ROCK2 (unknown origin) using long S6 kinase peptide as substrate by radiometric assay
Chain of Rho-associated protein kinase 2 (O75116 whole entry): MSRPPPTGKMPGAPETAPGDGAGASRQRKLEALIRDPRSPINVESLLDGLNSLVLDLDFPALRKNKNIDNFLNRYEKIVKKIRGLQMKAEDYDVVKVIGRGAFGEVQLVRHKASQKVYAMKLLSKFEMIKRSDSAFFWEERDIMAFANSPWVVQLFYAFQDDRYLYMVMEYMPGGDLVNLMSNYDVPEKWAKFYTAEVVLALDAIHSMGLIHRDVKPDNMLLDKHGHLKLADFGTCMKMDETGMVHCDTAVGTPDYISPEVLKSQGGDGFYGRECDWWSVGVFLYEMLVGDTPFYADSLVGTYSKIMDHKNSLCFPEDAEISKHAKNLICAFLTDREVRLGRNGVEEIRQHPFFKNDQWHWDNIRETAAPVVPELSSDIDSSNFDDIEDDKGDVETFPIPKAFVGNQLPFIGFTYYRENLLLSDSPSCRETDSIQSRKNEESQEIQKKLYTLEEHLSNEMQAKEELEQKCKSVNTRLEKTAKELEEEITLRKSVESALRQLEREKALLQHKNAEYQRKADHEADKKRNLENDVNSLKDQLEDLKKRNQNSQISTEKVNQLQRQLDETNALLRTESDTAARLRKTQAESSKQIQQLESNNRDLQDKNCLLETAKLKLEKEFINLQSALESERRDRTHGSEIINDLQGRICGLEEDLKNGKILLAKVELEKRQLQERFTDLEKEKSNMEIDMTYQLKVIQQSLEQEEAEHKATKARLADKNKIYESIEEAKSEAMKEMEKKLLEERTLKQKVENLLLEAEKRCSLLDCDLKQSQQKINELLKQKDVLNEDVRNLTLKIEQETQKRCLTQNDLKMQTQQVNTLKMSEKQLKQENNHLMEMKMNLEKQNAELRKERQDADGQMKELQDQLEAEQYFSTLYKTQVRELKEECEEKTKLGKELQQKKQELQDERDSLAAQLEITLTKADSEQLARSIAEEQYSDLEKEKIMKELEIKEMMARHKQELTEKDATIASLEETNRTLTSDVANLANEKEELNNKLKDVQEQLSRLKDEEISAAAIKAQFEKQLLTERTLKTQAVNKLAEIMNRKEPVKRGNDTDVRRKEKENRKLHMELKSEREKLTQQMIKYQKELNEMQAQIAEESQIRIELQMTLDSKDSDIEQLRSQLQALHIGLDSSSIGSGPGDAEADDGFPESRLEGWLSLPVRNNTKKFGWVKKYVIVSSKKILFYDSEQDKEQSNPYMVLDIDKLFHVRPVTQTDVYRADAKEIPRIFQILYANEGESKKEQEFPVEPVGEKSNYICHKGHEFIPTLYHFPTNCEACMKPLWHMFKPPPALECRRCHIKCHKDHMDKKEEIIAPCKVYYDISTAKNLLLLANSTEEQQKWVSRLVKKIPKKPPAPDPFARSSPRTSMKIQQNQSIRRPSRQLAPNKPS

[4] = Inhibition of ROCK in rat A7r5 cells assessed as inhibition of MLC phosphorylation by direct ELISA; format: cell-based
[5] = tested on: Oryctolagus cuniculus; test: Reduction of IOP in New Zealand white rabbit eye administered topically after 6 hrs relative to vehicle-treated control; format: functional
[6] = Half life in aqueous humor of New Zealand white rabbit assessed as specific hydrolytic activity at 20 uM by LC-MS/MS analysis; format: ADME, tissue-based, Oryctolagus cuniculus, Aqueous humor of eyeball
Summary of the method: (§1)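 Test compound was incubated with ocular tissues from ocular normotensive New Zealand White rabbits, and its degradation rate was followed. Specific hydrolytic activity (pmol min-1 mg-1) was calculated by normalizing the degradation rate to tissue weight. Aqueous humor half-life refers to undiluted aqueous humor.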

[7] = Drug degradation in cornea of New Zealand white rabbit assessed as specific hydrolytic activity at 20 uM after 4 hrs by LC-MS/MS analysis; format: ADME, tissue-based, Oryctolagus cuniculus; summary of the method: as §1
[8] = tested on: Oryctolagus cuniculus; test: Reduction of IOP in New Zealand white rabbit eye administered topically after 3 hrs relative to baseline; format: functional; design: scale not given: the % may be the effect or the level left
[9] = Drug degradation in sclera of New Zealand white rabbit assessed as specific hydrolytic activity at 20 uM after 4 hrs by LC-MS/MS analysis; format: ADME, tissue-based, Oryctolagus cuniculus; summary of the method: as §1
[10] = Drug degradation in vitreous humor of New Zealand white rabbit assessed as specific hydrolytic activity at 20 uM after 4 hrs by LC-MS/MS analysis; format: ADME, tissue-based, Oryctolagus cuniculus; summary of the method: as §1
[11] = organism: Oryctolagus cuniculus; test: Toxicity in New Zealand white rabbit assessed as hyperemia; format: organism-based; settings: in vivo
[12] = Drug degradation in aqueous humor of New Zealand white rabbit assessed as specific hydrolytic activity at 20 uM after 4 hrs by LC-MS/MS analysis; format: ADME, tissue-based, Oryctolagus cuniculus, Aqueous humor of eyeball; summary of the method: as §1
[13] = Drug degradation in conjunctiva of New Zealand white rabbit assessed as specific hydrolytic activity at 20 uM after 4 hrs by LC-MS/MS analysis; format: ADME, tissue-based, Oryctolagus cuniculus; summary of the method: as §1
[14] = Drug degradation in human plasma after 60 mins by LC-MS/MS analysis; format: ADME, cell-free; settings: read-out: Drug degradation
[15] = Apparent permeability of the compound at 10 uM after 5 hrs by PAMPA; format: ADME

Row | SMILES | half-life [1] [min] | Stability [2] | IC50 [3] [nM] | EC50 [4] [nM] | further results
1 | NCc1ccc(C(=O)Nc2ccncc2F)cc1-c1cccc(C(=O)OCC2CCCCO2)c1 (stereo not given) | 7 | Stable | 12 |  | 
2 | NCc1ccc(C(=O)Nc2ccncc2F)cc1-c1cccc(C(=O)OCC2CCCC2)c1 | 17 | Stable | 13 | 52 | 
3 | NCc1ccc(C(=O)Nc2ccncc2)cc1-c1cccc(C(=O)OCC2CCCC2)c1 | 31 | Stable | 5 | 70 | 
4 | COC(=O)c1cccc(-c2cc(C(=O)Nc3ccncc3)ccc2CN)c1 | 91 | Stable | 2.9 | 8 | 
5 | COC(=O)c1cccc(-c2cc(C(=O)Nc3ccncc3F)ccc2CN)c1 | 65 | Stable | 7.8 | 130 | 
6 | CCCCCCOC(=O)c1cccc(-c2cc(C(=O)Nc3ccncc3)ccc2CN)c1 | 50 | Stable | 22 |  | 
7 | COCCOC(=O)c1cccc(-c2cc(C(=O)Nc3ccncc3)ccc2CN)c1 | 12 | Stable | 3.6 | 170 | 
8 | NCc1ccc(C(=O)Nc2ccncc2F)cc1-c1cccc(C(=O)OCC2CCC2)c1 | 13 | Stable | 4.3 |  | 
9 | NCc1ccc(C(=O)Nc2ccncc2F)cc1-c1cccc(C(=O)OCC2CCCO2)c1 (stereo not given) | < 5 | Stable | 2.5 | 16 | Activity [5]: Active; Activity ([5]; record 2): 0.5%; half-life at 20 µM [6]: 116 min; Drug degradation [7]: 2.71 pmol/min/mg; Activity [8]: 28.7%; Drug degradation [9]: 1 pmol/min/mg; Drug degradation [10]: 0.22 pmol/min/mg; Activity [11]: Non-toxic; Drug degradation [12]: 0.12 pmol/min/mg; Drug degradation [13]: 1.52 pmol/min/mg
10 | NCc1ccc(C(=O)Nc2ccncc2F)cc1-c1cccc(C(=O)OCCO)c1 | 81 | Stable | 1.4 |  | 
11 | CC(N)c1ccc(C(=O)Nc2ccncc2)cc1-c1ccc(F)cc1 (stereo not given) | > 120 |  | 1.2 | 6.1 | metabolised at 1 h [14]: < 5%
12 | CCCCOC(=O)c1cccc(-c2cc(C(=O)Nc3ccncc3)ccc2CN)c1 | 22 | Stable | 5.5 |  | 
13 | C[C@@H](N)[C@H]1CC[C@H](C(=O)Nc2ccncc2)CC1 [Y-27632] | > 120 |  |  | 200 | metabolised at 1 h [14]: < 5%
14 | CCCOC(=O)c1cccc(-c2cc(C(=O)Nc3ccncc3)ccc2CN)c1 | 18 | Stable | 1.4 | 9.1 | 
15 | CCCCCOC(=O)c1cccc(-c2cc(C(=O)Nc3ccncc3)ccc2CN)c1 | 58 | Stable | 4.9 |  | 
16 | NCc1ccc(C(=O)Nc2ccncc2)cc1-c1cccc(C(=O)OCC2CCCCC2)c1 | 99 | Stable | 48 |  | 
17 | NCc1ccc(C(=O)Nc2ccncc2F)cc1-c1cccc(C(=O)Oc2ccccc2)c1 | 7 | Stable | 6.2 |  | 
18 | CCCOC(=O)c1cccc(-c2cc(C(=O)Nc3ccncc3F)ccc2CN)c1 | 19 | Stable | 5.1 |  | 
19 | CC(C)OCCOC(=O)c1cccc(-c2cc(C(=O)Nc3ccncc3F)ccc2CN)c1 | 6 | Stable | 37 |  | 
20 | COC(=O)c1ccc(-c2cc(C(=O)Nc3ccncc3)ccc2CN)cc1 |  |  | 102 |  | 
21 | CCOC(=O)c1cccc(-c2cc(C(=O)Nc3ccncc3)ccc2CN)c1 | 41 | Stable | < 1 |  | 
22 | NCc1ccc(C(=O)Nc2ccncc2F)cc1-c1cccc(C(=O)OCC2CC2)c1 | 18 | Stable | 2.7 |  | 
23 | COCCCOC(=O)c1cccc(-c2cc(C(=O)Nc3ccncc3)ccc2CN)c1 | 26 | Stable | 1.5 | 28 | 
24 | NCc1ccc(C(=O)Nc2ccncc2)cc1-c1cccc(C(=O)O)c1 | > 120 |  | 167 | > 1000 | Papp at 5 h, 10 µM [15]: < 0.01 ×10⁻⁶ cm/s; metabolised at 1 h [14]: < 5%
25 | NCc1ccc(C(=O)Nc2ccncc2)cc1-c1cccc(C(=O)OC2CCCCC2)c1 | > 120 | Unstable | 20 |  | 
26 | NCc1ccc(C(=O)Nc2ccncc2)cc1-c1cccc(C(=O)OCc2ccccc2)c1 | 64 | Stable | 45 |  | 
27 | NCc1ccc(C(=O)Nc2ccncc2F)cc1-c1cccc(C(=O)OC2CCCOC2)c1 (stereo not given) | 18 | Stable | 8.7 |  | 
28 | NCc1ccc(C(=O)Nc2ccncc2F)cc1-c1cccc(C(=O)O)c1 | > 120 |  | 55 | > 1000 | Papp at 5 h, 10 µM [15]: < 0.01 ×10⁻⁶ cm/s; metabolised at 1 h [14]: < 5%
